Source: ChEMBL document CHEMBL5724801, “EUbOPEN Chemogenomics Library - Multiplex” (2024)
Where “and” joins values, the source holds several entries; their conditions need not be identical. Equal entries are not always repeated.

Tested on: HEK-293T
Assay: Multiplex assay against HEK293T
Assay type: toxicity, cell-based
Conditions: human
Procedure, shortened: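 With compound added, live cells were imaged on a CQ1 microscope at 37°C and 5% CO2; staining with Hoechst33342, BioTracker Green Microtubule Cytoskeleton Dye, MitoTracker Red and Annexin V Alexa Fluor 680 had been done at seeding. The CellPathfinder machine-learning gating scheme split cells into Hoechst high-intensity objects or normal cells, normal cells into healthy, pyknosed or fragmented nuclei, and pyknosed cells into mitotic or apoptotic. The tubulin, mitochondrial-mass and membrane-permeability phenotypes are per cents of healthy-nucleus cells.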

[1] = 12 h, 1 µM, compound concentration 1 uM
[2] = 12 h, 10 µM, compound concentration 10 uM
[3] = 24 h, 1 µM, compound concentration 1 uM
[4] = 24 h, 10 µM, compound concentration 10 uM
[5] = 48 h, 1 µM, compound concentration 1 uM
[6] = 48 h, 10 µM, compound concentration 10 uM

COCCNc1nc2ccc(C#CC3(O)CCCCC3)cc2n1-c1ccnc(N)n1
Population Apoptotic (%) [1]: 9.87% and 12.26%
Population Fragmented Nuclei (%) [1]: 1.33% and 5.34%
Population Hoechst High Intensity Objects (%) [1]: 0%
Population Membrane Permeable-Phenotype (%) [1]: 1.82% and 0%
Population Mitotic Cells (%) [1]: 90.13% and 87.74%
Population Normal (%) [1]: 100%
Population Pyknosed Nuclei (%) [1]: 40.32% and 80.92%
Total Cell Count [1]: 377 and 131
Population Apoptotic (%) [2]: 17.15% and 7.53%
Population Fragmented Nuclei (%) [2]: 0.29% and 2.41%
Population Hoechst High Intensity Objects (%) [2]: 0%
Population Membrane Permeable-Phenotype (%) [2]: 0%
Population Mitotic Cells (%) [2]: 82.85% and 92.47%
Population Normal (%) [2]: 100%
Population Pyknosed Nuclei (%) [2]: 68.29% and 87.95%
Population Tubulin-Different-Phenotype (%) [2]: 29.09% and 56.25%
Total Cell Count [2]: 350 and 166
Population Apoptotic (%) [3]: 11.24% and 8.33%
Population Fragmented Nuclei (%) [3]: 1.68% and 2.99%
Population Healthy Nuclei (%) [3]: 69.92% and 32.34%
Population Hoechst High Intensity Objects (%) [3]: 0% and 0.6%
Population Membrane Permeable-Phenotype (%) [3]: 2.88% and 1.85%
Population Mitochondria Different-Phenotype (%) [3]: 12.5% and 16.67%
Population Mitotic Cells (%) [3]: 88.76% and 91.67%
Population Normal (%) [3]: 100% and 99.4%
Population Pyknosed Nuclei (%) [3]: 28.4% and 64.67%
Population Tubulin-Different-Phenotype (%) [3]: 6.49% and 5.56%
Population Apoptotic (%) [4]: 30% and 31.16%
Population Fragmented Nuclei (%) [4]: 0.22% and 1.23%
Population Hoechst High Intensity Objects (%) [4]: 0.22% and 0%
Population Membrane Permeable-Phenotype (%) [4]: 1% and 0%
Population Mitochondria Different-Phenotype (%) [4]: 22.89% and 17.39%
Population Mitotic Cells (%) [4]: 70% and 68.84%
Population Normal (%) [4]: 99.78% and 100%
Population Pyknosed Nuclei (%) [4]: 55.31% and 84.66%
Population Tubulin-Different-Phenotype (%) [4]: 37.81% and 21.74%
Total Cell Count [4]: 453 and 163
Population Apoptotic (%) [5]: 6.04% and 14.1%
Population Fragmented Nuclei (%) [5]: 1.77% and 1.97%
Population Healthy Nuclei (%) [5]: 86.69% and 67.32%
Population Hoechst High Intensity Objects (%) [5]: 0.06% and 0%
Population Membrane Permeable-Phenotype (%) [5]: 6.87% and 2.34%
Population Mitochondria Different-Phenotype (%) [5]: 9.94% and 24.56%
Population Mitotic Cells (%) [5]: 93.96% and 85.9%
Population Normal (%) [5]: 99.94% and 100%
Population Pyknosed Nuclei (%) [5]: 11.53% and 30.71%
Population Apoptotic (%) [6]: 18.78% and 26.09%
Population Fragmented Nuclei (%) [6]: 0.76% and 2.91%
Population Healthy Nuclei (%) [6]: 68.15% and 30.1%
Population Hoechst High Intensity Objects (%) [6]: 0.25% and 0%
Population Membrane Permeable-Phenotype (%) [6]: 2.79% and 1.61%
Population Mitochondria Different-Phenotype (%) [6]: 59.96% and 58.06%
Population Mitotic Cells (%) [6]: 81.22% and 73.91%
Population Normal (%) [6]: 99.75% and 100%
Population Pyknosed Nuclei (%) [6]: 31.09% and 66.99%

Br.CS(=O)(=O)Nc1c(O)ccc2c1CCCC2C1=NCCN1 (configuration not stated)
Population Apoptotic (%) [1]: 40% and 43%
Population Fragmented Nuclei (%) [1]: 7% and 5%
Population Healthy Nuclei (%) [1]: 80% and 81%
Population Hoechst High Intensity Objects (%) [1]: 5% and 8%
Population Membrane Permeable-Phenotype (%) [1]: 0%
Population Mitochondria Different-Phenotype (%) [1]: 45% and 52%
Population Mitotic Cells (%) [1]: 59% and 56%
Population Normal (%) [1]: 94% and 91%
Population Pyknosed Nuclei (%) [1]: 12%
Population Tubulin-Different-Phenotype (%) [1]: 26% and 18%
Total Cell Count [1]: 407 and 334
Population Apoptotic (%) [2]: 48% and 55%
Population Fragmented Nuclei (%) [2]: 8% and 6%
Population Healthy Nuclei (%) [2]: 76% and 79%
Population Hoechst High Intensity Objects (%) [2]: 12% and 14%
Population Membrane Permeable-Phenotype (%) [2]: 0%
Population Mitochondria Different-Phenotype (%) [2]: 60% and 67%
Population Mitotic Cells (%) [2]: 52% and 44%
Population Normal (%) [2]: 87% and 85%
Population Pyknosed Nuclei (%) [2]: 14%
Population Tubulin-Different-Phenotype (%) [2]: 33% and 26%
Total Cell Count [2]: 381 and 292
Population Apoptotic (%) [3]: 38% and 55%
Population Fragmented Nuclei (%) [3]: 10% and 6%
Population Healthy Nuclei (%) [3]: 79% and 80%
Population Hoechst High Intensity Objects (%) [3]: 5% and 8%
Population Membrane Permeable-Phenotype (%) [3]: 1% and 0%
Population Mitochondria Different-Phenotype (%) [3]: 34% and 41%
Population Mitotic Cells (%) [3]: 61% and 44%
Population Normal (%) [3]: 94% and 91%
Population Pyknosed Nuclei (%) [3]: 10% and 13%
Population Tubulin-Different-Phenotype (%) [3]: 21% and 17%
Total Cell Count [3]: 549 and 387
Population Apoptotic (%) [4]: 30% and 34%
Population Fragmented Nuclei (%) [4]: 11%
Population Healthy Nuclei (%) [4]: 75% and 77%
Population Hoechst High Intensity Objects (%) [4]: 6% and 11%
Population Membrane Permeable-Phenotype (%) [4]: 0%
Population Mitochondria Different-Phenotype (%) [4]: 40% and 46%
Population Mitotic Cells (%) [4]: 69% and 65%
Population Normal (%) [4]: 93% and 88%
Population Pyknosed Nuclei (%) [4]: 12% and 10%
Population Tubulin-Different-Phenotype (%) [4]: 23% and 21%
Total Cell Count [4]: 451 and 377
Population Apoptotic (%) [5]: 12% and 29%
Population Fragmented Nuclei (%) [5]: 14% and 11%
Population Healthy Nuclei (%) [5]: 78%
Population Hoechst High Intensity Objects (%) [5]: 4% and 6%
Population Membrane Permeable-Phenotype (%) [5]: 0%
Population Mitochondria Different-Phenotype (%) [5]: 20% and 22%
Population Mitotic Cells (%) [5]: 87% and 70%
Population Normal (%) [5]: 95% and 93%
Population Pyknosed Nuclei (%) [5]: 7% and 9%
Population Tubulin-Different-Phenotype (%) [5]: 14% and 12%
Total Cell Count [5]: 859 and 532
Population Apoptotic (%) [6]: 34% and 48%
Population Fragmented Nuclei (%) [6]: 16% and 14%
Population Healthy Nuclei (%) [6]: 76% and 79%
Population Hoechst High Intensity Objects (%) [6]: 4%
Population Membrane Permeable-Phenotype (%) [6]: 1% and 0%
Population Mitochondria Different-Phenotype (%) [6]: 22% and 27%
Population Mitotic Cells (%) [6]: 65% and 51%
Population Normal (%) [6]: 95%
Population Pyknosed Nuclei (%) [6]: 6% and 5%
Population Tubulin-Different-Phenotype (%) [6]: 12% and 11%
Total Cell Count [6]: 671 and 584

CCCOc1ccc2[nH]cc(C3=CCNCC3)c2n1.Cl
Population Apoptotic (%) [1]: 32% and 44%
Population Fragmented Nuclei (%) [1]: 5% and 6%
Population Healthy Nuclei (%) [1]: 81% and 82%
Population Hoechst High Intensity Objects (%) [1]: 5% and 4%
Population Membrane Permeable-Phenotype (%) [1]: 0%
Population Mitochondria Different-Phenotype (%) [1]: 41% and 52%
Population Mitotic Cells (%) [1]: 68% and 55%
Population Normal (%) [1]: 94% and 95%
Population Pyknosed Nuclei (%) [1]: 12% and 10%
Population Tubulin-Different-Phenotype (%) [1]: 39% and 21%
Total Cell Count [1]: 416 and 344
Population Apoptotic (%) [2]: 43% and 55%
Population Fragmented Nuclei (%) [2]: 5% and 6%
Population Healthy Nuclei (%) [2]: 78% and 82%
Population Hoechst High Intensity Objects (%) [2]: 10% and 4%
Population Membrane Permeable-Phenotype (%) [2]: 0%
Population Mitochondria Different-Phenotype (%) [2]: 58% and 76%
Population Mitotic Cells (%) [2]: 56% and 44%
Population Normal (%) [2]: 89% and 95%
Population Pyknosed Nuclei (%) [2]: 15% and 11%
Population Tubulin-Different-Phenotype (%) [2]: 41%
Total Cell Count [2]: 446 and 387
Population Apoptotic (%) [3]: 28% and 35%
Population Fragmented Nuclei (%) [3]: 10% and 9%
Population Healthy Nuclei (%) [3]: 76% and 80%
Population Hoechst High Intensity Objects (%) [3]: 3% and 2%
Population Membrane Permeable-Phenotype (%) [3]: 0% and 1%
Population Mitochondria Different-Phenotype (%) [3]: 26% and 29%
Population Mitotic Cells (%) [3]: 71% and 64%
Population Normal (%) [3]: 96% and 97%
Population Pyknosed Nuclei (%) [3]: 12% and 9%
Population Tubulin-Different-Phenotype (%) [3]: 24% and 14%
Total Cell Count [3]: 558 and 425
Population Apoptotic (%) [4]: 39% and 51%
Population Fragmented Nuclei (%) [4]: 12% and 6%
Population Healthy Nuclei (%) [4]: 74% and 81%
Population Hoechst High Intensity Objects (%) [4]: 7% and 3%
Population Membrane Permeable-Phenotype (%) [4]: 0%
Population Mitochondria Different-Phenotype (%) [4]: 50% and 63%
Population Mitotic Cells (%) [4]: 60% and 48%
Population Normal (%) [4]: 92% and 96%
Population Pyknosed Nuclei (%) [4]: 12% and 11%
Population Tubulin-Different-Phenotype (%) [4]: 38% and 34%
Total Cell Count [4]: 583 and 502
Population Apoptotic (%) [5]: 17% and 38%
Population Fragmented Nuclei (%) [5]: 13% and 9%
Population Healthy Nuclei (%) [5]: 79% and 82%
Population Hoechst High Intensity Objects (%) [5]: 2% and 1%
Population Membrane Permeable-Phenotype (%) [5]: 0% and 1%
Population Mitochondria Different-Phenotype (%) [5]: 15% and 20%
Population Mitotic Cells (%) [5]: 82% and 61%
Population Normal (%) [5]: 97% and 98%
Population Pyknosed Nuclei (%) [5]: 6% and 7%
Population Tubulin-Different-Phenotype (%) [5]: 12% and 9%
Total Cell Count [5]: 872 and 657
Population Apoptotic (%) [6]: 35% and 26%
Population Fragmented Nuclei (%) [6]: 14% and 13%
Population Healthy Nuclei (%) [6]: 76% and 80%
Population Hoechst High Intensity Objects (%) [6]: 6% and 5%
Population Membrane Permeable-Phenotype (%) [6]: 0%
Population Mitochondria Different-Phenotype (%) [6]: 41% and 37%
Population Mitotic Cells (%) [6]: 64% and 73%
Population Normal (%) [6]: 93% and 94%
Population Pyknosed Nuclei (%) [6]: 8% and 6%
Population Tubulin-Different-Phenotype (%) [6]: 23% and 20%
Total Cell Count [6]: 776 and 733
